ChEMBL document CHEMBL3877288, “Identification and biochemical characterization of DC07090 as a novel potent small molecule inhibitor against human enterovirus 71 3C protease by structure-based virtual screening” (Eur J Med Chem, 2016)
Values belong to the compound of their own block, whether it stands above or below them. Active and inactive are the calls of the source. No cut-off for these calls is given here.

Assays:
Enterovirus A71 [1] = assay: Antiviral activity against EV71 infected in human RD cells assessed as protection against virus infection after 72 hrs by MTS assay; type: functional, cell-based; settings: Enterovirus A
Enterovirus A71 [2] = assay: Inhibition of recombinant N-terminal 6His-tagged EV71 3C protease expressed in Escherichia coli Rosetta using substrate Dabcyl-RTATVQGPSLDFE-Edans at 50 uM after 30 mins by fluorescence assay
Procedure, shortened: (§1)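 Preincubated with compound in DMSO for 30 min at 30 °C. Ex 340/Em 500 nm; initial velocity over the first 600 s. Inhibition relative to DMSO control; mean of three experiments. IC50 from serial dilutions.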

[3] = Inhibition of recombinant N-terminal 6His-tagged EV71 3C protease expressed in Escherichia coli Rosetta using substrate Dabcyl-RTATVQGPSLDFE-Edans preincubated for 30 mins followed by substrate addition; parameters: species or system Enterovirus A71; procedure, shortened: as §1
Enterovirus A71 [4] = assay: Antiviral activity against EV71 infected in human RD cells assessed as protection against virus-induced cytopathic effect after 48 hrs by MTS assay; type: functional, cell-based; settings: Enterovirus A
Enterovirus A71 [5] = assay: Antiviral activity against EV71 infected in human RD cells assessed as reduction in viral plaque formation after 1 hr by crystal violet staining method; type: functional, cell-based; settings: Enterovirus A
[6] = Binding affinity to recombinant N-terminal 6His-tagged EV71 3C protease expressed in Escherichia coli Rosetta by surface plasmon resonance assay; parameters: species or system Enterovirus A71
Procedure, shortened: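 Compound concentrations in HBS-EP were injected at 30 µL/min for 60 s, with 120 s dissociation, on a Biacore 3000. Kd fitted with a 1:1 Langmuir model.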

[7] = (§2) Binding affinity to recombinant N-terminal 6His-tagged EV71 3C protease expressed in Escherichia coli Rosetta after 1 hr by intrinsic fluorescence quenching assay; parameters: species or system Enterovirus A71
Procedure, shortened: (§3)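 Compound dilutions were mixed with 2 µM 3Cpro (wild type or mutants) for 1 h on ice, then held 5 min in the dark in a 1 cm quartz cell. Trp emission spectra recorded from 300 to 400 nm at 25 °C, with maximum at 340 nm. Kd derived from dose-dependent quenching.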

Enterovirus A71 [8] = assay: as §2; procedure, shortened: as §3
[9] = Competitive inhibition of recombinant N-terminal 6His-tagged EV71 3C protease expressed in Escherichia coli Rosetta using substrate Dabcyl-RTATVQGPSLDFE-Edans by Dixon plot; parameters: species or system Enterovirus A71
Procedure, shortened: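 Same fluorogenic 3Cpro activity assay (8 µM enzyme, 30 min preincubation at 30 °C, Ex 340/Em 500 nm, initial rates) run at inhibitor 0–20 µM and substrate 40–150 µM. Mechanism assigned from Lineweaver–Burk plots; Ki obtained from Dixon plots.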

Enterovirus A71 [10] = assay: Antiviral activity against EV71 assessed as reduction in viral replication after 72 hrs by CellTiter-glo luminescent cell viability assay; type: functional; settings: Enterovirus A
Procedure, shortened: (§4)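 RD cells seeded at 1 × 10^4/mL in DMEM with 10% FBS and antibiotics, grown 24 h at 37 °C, 5% CO2. Virus (EV71 50 TCID50; CVA16 100 TCID50) mixed with serial compound dilutions, added to cells and held 72 h at 37 °C. Protection read by CellTiter-Glo luminescence. EC50 is the concentration cutting virus-induced cell death by 50% versus virus control. Triplicate, run at least twice.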

Coxsackievirus = assay: Antiviral activity against Coxsackievirus A16 assessed as reduction in viral replication after 72 hrs by CellTiter-glo luminescent cell viability assay; type: functional; settings: A16, 72 h; procedure, shortened: as §4
[11] = Cytotoxicity against human RD cells after 48 hrs by CellTiter-glo luminescent cell viability assay; type: toxicity, cell-based
Procedure, shortened: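 RD cells plated at 1 × 10^3 per well in DMEM with 10% FBS and antibiotics, cultured overnight at 37 °C, 5% CO2. Compound added at 0–200 µM (final) for 48 h at 37 °C. CellTiter-Glo luminescence read. Inhibition = 1 − RLU(treated)/RLU(cell control) × 100%. CC50 obtained by regression analysis.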

[12] = Binding affinity to EV71 3C protease A144S mutant after 1 hr by intrinsic fluorescence quenching assay; parameters: species or system Enterovirus A71
[13] = Inhibition of EV71 3C protease A144S mutant using substrate Dabcyl-RTATVQGPSLDFE-Edans preincubated for 30 mins followed by substrate addition by fluorescence assay; parameters: species or system Enterovirus A71
[14] = Binding affinity to EV71 3C protease F25A mutant after 1 hr by intrinsic fluorescence quenching assay; parameters: species or system Enterovirus A71
Enterovirus A71 [15] = assay: Inhibition of EV71 3C protease F25A mutant using substrate Dabcyl-RTATVQGPSLDFE-Edans at 0.1 to 10 uM preincubated for 30 mins followed by substrate addition by fluorescence assay
[16] = Inhibition of EV71 3C protease F25W mutant using substrate Dabcyl-RTATVQGPSLDFE-Edans at 0.1 to 10 uM preincubated for 30 mins followed by substrate addition by fluorescence assay; parameters: species or system Enterovirus A71
[17] = Binding affinity to EV71 3C protease F25W mutant after 1 hr by intrinsic fluorescence quenching assay; parameters: species or system Enterovirus A71
Enterovirus A71 [18] = assay: Ratio of IC50 for recombinant N-terminal 6His-tagged EV71 3C protease to IC50 for EV71 3C protease A144S mutant
Enterovirus A71 [19] = assay: Ratio of IC50 for recombinant N-terminal 6His-tagged EV71 3C protease to IC50 for EV71 3C protease F25W mutant
Enterovirus A71 [20] = assay: Antiviral activity against EV71 infected in African green monkey Vero cells after 48 hrs by plaque assay; type: functional, cell-based; settings: Enterovirus A
[21] = Cytotoxicity against African green monkey Vero cells after 48 hrs by MTT assay; type: toxicity, cell-based; settings: chlorocebus sabaeus

SMILES: O=c1cc(-c2ccccc2)oc2cc(O)cc(O)c12 [CHRYSIN]
EC50 (Enterovirus A71 [1]): 15.9 µM

inhibition (Enterovirus A71 [2]): 19.2%
SMILES: Cc1cccc(CNc2ccc(-c3nc4ncccc4o3)cc2F)n1

inhibition (Enterovirus A71 [2]): 6.72%
SMILES: Cc1ccc2oc(-c3ccc(NCc4ccccn4)c(F)c3)nc2n1

inhibition (Enterovirus A71 [2]): 7.42%
SMILES: Cc1cccc(CNc2ccc(Cc3nc4nc(C)ccc4o3)cc2)n1

IC50 [3]: 48 µM
inhibition (Enterovirus A71 [2]): 73.7%
SMILES: c1ccc(CNc2ccc(Cc3nc4ncccc4o3)cc2)nc1

SMILES: O=c1cc(-c2ccc(O)c(O)c2)oc2cc(O[C@@H]3O[C@H](CO)[C@@H](O)[C@H](O)[C@H]3O)cc(O)c12 [GALUTEOLIN]
EC50 (Enterovirus A71 [4]): 430 µM

inhibition (Enterovirus A71 [2]): 18.6%
SMILES: Cc1cccc(CNc2ccc(-c3nc4nc(C)ccc4o3)cc2Cl)n1

IC50 [3]: 31.6 µM
inhibition (Enterovirus A71 [2]): 60%
SMILES: Cc1cccc(CNc2ccc(Cc3nc4ncccc4o3)cc2)n1

inhibition (Enterovirus A71 [2]): 6.65%
SMILES: Clc1cc(-c2nc3ncccc3o2)ccc1NCc1ccccn1

inhibition (Enterovirus A71 [2]): < 5%
SMILES: Cc1cccc(CNc2ccc(-c3nc4nc(C)ccc4o3)cc2F)n1

inhibition (Enterovirus A71 [2]): 11.9%
SMILES: Cc1ccc2oc(Cc3ccc(NCc4ccccn4)cc3)nc2n1

EC50 (Enterovirus A71 [5]): 110 µM
SMILES: C[C@@H]1O[C@@H](OC[C@H]2O[C@@H](Oc3c(-c4ccc(O)c(O)c4)oc4cc(O)cc(O)c4c3=O)[C@H](O)[C@@H](O)[C@@H]2O)[C@H](O)[C@H](O)[C@H]1O [RUTIN]

SMILES: c1ccc(CNc2ccc(-c3nc4ncccc4o3)cc2)nc1
IC50 [3]: 21.7 µM
Kd [6]: 16.5 µM
Kd [7]: 13.4 µM
Activity (Enterovirus A71 [8]): Dose-dependent effect
Ki [9]: 23.3 µM
inhibition (Enterovirus A71 [2]): 80.2%
EC50 (Enterovirus A71 [10]): 22.1 µM
EC50 (Coxsackievirus): 27.8 µM
CC50 at 48 h [11]: > 200 µM
Kd [12]: 6.37 µM
IC50 [13]: 9.73 µM
Kd [14]: 25 µM
inhibition (Enterovirus A71 [15]): Active
IC50 [16]: 2.28 µM
Kd [17]: 12.1 µM
Ratio IC50 (Enterovirus A71 [18]): 2.2
Ratio IC50 (Enterovirus A71 [19]): 9.5

inhibition (Enterovirus A71 [2]): 6.96%
SMILES: Cc1ccc2oc(-c3ccc(NCc4ccccn4)c(Cl)c3)nc2n1

SMILES: COc1cc(-c2cc(=O)c3c(O)cc(OP(=O)(OC(C)C)OC(C)C)cc3o2)cc(OC)c1O
EC50 (Enterovirus A71 [1]): 9.06 µM

inhibition (Enterovirus A71 [2]): < 5%
SMILES: Fc1cc(-c2nc3ncccc3o2)ccc1NCc1ccccn1

inhibition (Enterovirus A71 [2]): 19.2%
SMILES: Cc1ccc2oc(-c3ccc(NCc4ccccn4)cc3)nc2n1

IC50 [3]: 40.1 µM
inhibition (Enterovirus A71 [2]): 68.1%
SMILES: Cc1cccc(CNc2ccc(-c3nc4ncccc4o3)cc2)n1

inhibition (Enterovirus A71 [2]): < 5%
SMILES: Cc1cccc(CNc2ccc(-c3nc4nc(C)ccc4o3)cc2)n1

inhibition (Enterovirus A71 [2]): 34.7%
SMILES: Cc1cccc(CNc2ccc(-c3nc4ncccc4o3)cc2Cl)n1

IC50 [3]: 2.62 µM
inhibition (Enterovirus A71 [2]): 104%
SMILES: CCOC(=O)/C=C/[C@H](C[C@@H]1CCNC1=O)NC(=O)[C@@H](CC(=O)[C@@H](NC(=O)c1cc(C)on1)C(C)C)Cc1ccc(F)cc1 [RUPINTRIVIR]
EC50 (Coxsackievirus): 0.00565 µM

EC50 (Enterovirus A71 [5]): 84.5 µM
SMILES: O=c1c(O)c(-c2ccc(O)c(O)c2)oc2cc(O)ccc12 [FISETIN]

EC50 (Enterovirus A71 [20]): 0.67 µM
SMILES: C#C[C@@]1(O)[C@H](O)[C@@H](CO)O[C@H]1n1ccc2c(N)ncnc21
EC50 (Enterovirus A71 [10]): 0.17 µM
CC50 at 48 h [21]: 120 µM
